High-throughput results (PubChem)
RAM inhibit – inhibitors of the yeast RAM network. inhibition, % at 50 µM. S. cerevisiae dse1pr::URA3 reporter, 5-FOA growth OD615, 2 d; analog-sensitive cbk1-as2 kinase mutant strain. actives 1.8% (n = 190,000);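 active means inhibition above a set limit, 3 SD over mean compound inhibition, cut at about 8.4% in these data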;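 further: inhibition rescues growth on 5-FOA so higher OD means more RAM inhibition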
Yeast lifespan up – extends the lifespan of yeast. S. cerevisiae growth with nicotinamide, OD615; deaD strain in restrictive glucose medium. inhibition of the nicotinamide effect, % at 10 µM. actives 0.68% (n = 130,000);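 active means inhibition above a set limit, placed 3 SD over the median of all compounds, cut at about 26% in these data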
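Test system: DeaD-strain S. cerevisiae / Buffer or medium: restrictive glucose medium / Also added: nicotinamide 1.5 mM / Doses: one concentration, 10 µM, DMSO 0.25% / Schedule: 48 h at 30 °C / Signal: OD615 measurement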
b-catenin transl – beta-catenin nuclear translocation modulation | HeLa beta-catenin nuclear translocation, immunofluorescence imaging | nuclear translocation activity, % at 5 µM | actives 0.3% (n = 190,000);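 active means nuclear translocation activity above 50% at 5 µM, with a well cell count of 50 or more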;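 further: per-cell ratio of nuclear to cytoplasmic median beta-catenin stain intensity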
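Test system: HeLa cells, endogenous beta-catenin; Compound: single 5 µM dose plus 0.02–20 µM confirmation series; Times: compound exposure 24 h at 37°C; Signal: fluorescence imaging of beta-catenin antibody stain plus DAPI; Read-out: % activation, nuclear-to-cytoplasmic median beta-catenin signal ratio per cell.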
MT stabilize HCS – microtubule stabilization, imaging screen; % tubulin-high responders, % at 10 µM; actives 0.83% (n = 200,000); HeLa tubulin immunostaining HCS, 24 h; share of cells brighter than vehicle mean+2SD; AID 2205;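 active means plate Z-score above 3 for both tubulin-high and condensed-nucleus cell shares, with cell loss under 80%, at 10 µM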;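 further: anti alpha tubulin signal scored within the nucleus-defined area of each cell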
Efa HMGR inh – E. faecalis class II HMG-CoA reductase inhibition; actives 0.41% (n = 190,000); inhibition, % at 10 µM; purified E. faecalis HMGR, NADPH absorbance 340 nm kinetic;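 active means inhibition above a set limit, the median over all tested compounds plus 3 SD, cut at about 9.5% in these data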;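 further: enzyme runs in reverse so mevalonate oxidation gives rising NADPH absorbance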
Yeast growth inh – chemicals that inhibit yeast BB579 growth in restrictive medium (lifespan-shortening candidates); inhibition, % at 10 µM; S. cerevisiae BB579 growth, OD615, 48 h; actives 0.51% (n = 140,000);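 active means inhibition above a set limit, 3 SD over the mean compound inhibition, cut at about 44% in these data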
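System: DeaD yeast strain BB579; buffer or medium: CSMM-D dextrose restrictive medium; technique: OD at 615 nm; schedule: 4 h cell preincubation, 48 h compound exposure, 30 °C humidified; doses: single 10 µM dose; controls: amphotericin B 10 µg/mL, positive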
RAM efflux-def – restores 5-FOA growth of efflux-deficient yeast; 1,200 tested, under 10 active; AID 1305; S. cerevisiae efflux-deficient reporter strain, 5-FOA growth OD615, 2 days; shares compounds with RAM inhibit; max inhibition, %; call rule not given here
Hits are given with their value; . = inactive; / = not tested or not shown. Compounds with a hit are over-represented: about 3.5% of the library has one in this group of screens.

SMILES	RAM inhibit	Yeast lifespan up	b-catenin transl	MT stabilize HCS	Efa HMGR inh	Yeast growth inh	RAM efflux-def
CCOc1ccc(NC(=S)N(C)C)cc1	/	/	.	/	/	/	/
CCc1nnc(NC(=O)CSc2nc(-c3ccccc3)nc3ccccc23)s1	.	.	/	.	.	.	/
CCOc1ccc(/C=C2/SC(=S)N(C(C(=O)O)c3ccccc3)C2=O)cc1OCC (stereo not drawn)	12.7	/	.	.	.	/	.
Cc1cccc2sc(NNC(=O)c3cc(-c4cccs4)nc4ccccc34)nc12	.	.	.	.	.	.	/
Cc1nc(-c2nnc(SCC(=O)Nc3cc(Cl)cc(Cl)c3)n2C)cs1	/	/	.	/	/	/	/
O=c1oc2cc(OCc3ccc(F)cc3F)ccc2cc1-c1ccc2ccccc2n1	.	.	.	.	.	.	/
C=CCn1c(SCc2cc(=O)n3ccsc3n2)nc2ccccc2c1=O	13.7	/	.	.	.	/	.
O=C(Nc1ccccc1)ON=C1CCCC1	.	.	.	.	.	.	/
Cc1ccc(S(=O)(=O)NCc2ccc3c(c2)cc(C)n3C)cc1	12.4	.	.	.	.	.	.
O=C(COC(=O)CCN1C(=O)/C(=C\C=C\c2ccccc2)SC1=S)Nc1ccc(Br)cc1	15.6	/	.	.	.	/	.
CCc1ccc2nc(SCC(=O)Nc3nnc(C)s3)c(C)cc2c1	.	/	.	.	.	/	/
C=CCN1C(=O)C(Cc2ccccc2)SC1=Nc1ccc(C(=O)O)cc1 (stereo not drawn)	.	.	.	.	.	.	/
COC(=O)CCSCC(=O)N1N=C(c2ccc(Br)cc2)CC1c1cccc(OC)c1OC (stereo not drawn)	13	/	.	.	.	/	.
CC(=O)C1=C(O)C(=O)N(CO)C1c1ccccc1F (stereo not drawn)	.	.	.	.	.	.	/
O=C(NC(=S)Nc1ccc(Oc2ccc(Cl)cc2)cc1)c1ccccc1	17	.	.	.	.	.	.
CCc1ccccc1NC(=O)c1ccc(NS(C)(=O)=O)cc1	.	/	.	.	.	/	/
CCOc1ccc(CNC(=O)CCc2cn(Cc3ccccc3)c3ccccc23)cc1	13	.	.	.	.	.	.
O=C(c1ccc(C(F)(F)F)cc1)N1CCC(=O)N(C(COCc2ccccc2)Cc2ccccc2)CC1 (stereo not drawn)	25.6	.	/	.	.	.	.
O=C(COC(=O)c1cc(-c2ccccn2)nc2ccccc12)Nc1ncc(C(F)(F)F)cc1Cl	/	/	.	/	/	/	/
COc1ccc(C(O)P(=O)(OC(C)C)OC(C)C)c(OC)c1 (stereo not drawn)	/	/	.	/	/	/	/
CC12CCC(C(=O)Nc3ccncc3)(CC1O)C2(C)C (stereo not drawn)	/	/	.	/	/	/	/
COc1ccc(/C=C2\SC(=S)N(C(Cc3ccccc3)C(=O)O)C2=O)cc1 (stereo not drawn)	34.0	/	.	.	.	/	.
Cc1ccc(S(=O)(=O)N(CCCO)CC(O)CON=C2c3ccccc3-c3ccccc32)cc1 (stereo not drawn)	13	.	.	.	.	.	.
CC(C)OCCCNC(=O)CNC(=O)c1ccc(Cl)c(Cl)c1	.	/	.	.	.	/	/
COc1cccc(CN2CCNC(=O)C2CC(=O)NCCOc2cccnc2)c1 (stereo not drawn)	.	/	.	.	.	/	/
SMILES	RAM inhibit	Yeast lifespan up	b-catenin transl	MT stabilize HCS	Efa HMGR inh	Yeast growth inh	RAM efflux-def
COc1ccc(N2C(=S)NC3N2C(=S)NC3(C)c2ccccc2)cc1 (stereo not drawn)	.	/	.	.	.	/	/
OCCC1CN(Cc2nc3ccccc3s2)CCN1CCc1ccccc1 (stereo not drawn)	.	/	.	.	.	/	/
COC(=O)Cn1c2ccc(OC)cc2c2nc(C)sc21	/	/	.	/	/	/	/
COC(=O)CN=Cc1c(O)n(-c2ccc(Cl)cn2)c(=O)c2ccccc12	.	/	.	.	.	/	/
CN1CCC(N(C)C(=O)/C(C#N)=C/c2ccc(OC(F)F)cc2)CC1	/	/	.	/	/	/	/
O=C(CNC(=S)N(Cc1ccccc1)Cc1ccccc1F)NCCc1ccc(Cl)cc1	36	/	.	.	.	/	.
Cc1ccc(NC(=O)Cc2cc(C(=O)O)c3ccccc3n2)c(C)c1	.	/	.	.	.	/	/
O=C(NC(=S)Nc1ccc(Cl)cc1)c1ccccc1	/	/	.	/	/	/	/
COC(=O)C1=CN(Cc2cccs2)C=C(C(=O)OC)C1c1cccc(Cl)c1	13	/	.	.	.	/	.
CCN(CC(=O)Nc1ccc2c(c1)OCCO2)C(=O)/C=C/c1ccc(F)cc1	.	/	.	.	.	/	/
O=C(Nc1ccccc1)N1CCCC(c2nc(-c3ccc(F)cc3)no2)C1 (stereo not drawn)	.	.	.	.	.	.	/
Cc1cc(C(=O)CCl)c(C)n1CCc1ccc(Cl)cc1	12.7	/	.	.	.	/	.
C=CCn1c(SCc2cc(C(C)=O)ccc2OCC)nc2ccccc2c1=O	16.1	.	98.2	18.0	.	.	.
Nc1nn2c(-c3ccccc3)cc(=O)[nH]c2c1N=Nc1ccc(Br)cc1	14	/	.	.	.	/	.
O=C(CC1(c2ccc(Cl)cc2)C2CC3CC(C2)CC1C3)NCCO (stereo not drawn)	.	/	.	.	.	/	/
O=C(OCC#CCSc1nnc(-c2cccc3ccccc23)o1)c1ccco1	17	.	.	.	.	.	.
COc1ccccc1C1CC(=O)NC(SCC(=O)Nc2ccccc2)=C1C#N (stereo not drawn)	.	.	.	.	.	.	/
COc1ccc(C(=O)/C=C/Nc2ccc(S(=O)(=O)Nc3onc(C)c3C)cc2)cc1	13	.	.	.	.	.	.
CCC(=O)C1=C(N2CCCC2)CC(C)(C)CC1=O	.	.	.	.	.	.	/
Brc1ccc(-c2csc(N3CCc4ccccc4C3)n2)cc1	15	.	.	.	.	.	.
CCn1c(=O)c(C(=O)NCCc2ccccc2)c(O)c2ccccc21	12.3	.	.	.	.	.	.
CCCc1nn(C)c(C(=O)Nc2ccc(C)c(C)c2)c1Cl	22	.	.	.	.	.	.
CCCCn1c(=O)c(CCC(=O)OC(C)C(=O)Nc2cccc(Cl)c2Cl)nc2ccccc21 (stereo not drawn)	16	.	.	.	.	.	.
CCn1cc(C(=O)OCC(=O)c2ccccc2)c(=O)c2ccc(C)nc21	17.5	/	.	.	.	/	.
CC(=O)Nc1nc2ccccc2n1CCN1CCOCC1	.	/	.	.	.	.	/
CCn1ncc(N(C)N)c(Cl)c1=O	.	/	.	.	.	/	/
O=C(O)/C=C/c1ccc(S(=O)(=O)NCc2cccnc2)cc1	/	/	.	/	/	/	/
Cc1nc(C)c(NC(=O)N2CCc3ccccc32)cc1NC(=O)N1CCc2ccccc21	12.0	.	.	.	.	.	.
